{"source": "paper PMC6219704", "about": "(Cell chemical biology, 2018)", "key": {"[1]": {"test_system": "E. coli strains with A2503C, A2059G or A2059C in the 23S rRNA", "experiment": "MIC against erythromycin-resistant strains with 23S rRNA mutations", "format": "cell-based, Escherichia coli", "conditions": "Table S2 (not available)", "procedure,_shortened": "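Broth microdilution in Müller-Hinton broth with E. coli grown at 37°C. Test compounds started at 128 μM and were serially two-fold diluted, then halved again on adding bacteria to 2.5 × 10^4 CFU/well. Plates sealed and incubated overnight at 37°C. MIC taken as the lowest concentration preventing visible growth.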"}, "[2]": {"target": "E. coli ribosomes on H-ns-PPP mRNA (Escherichia coli, UniProt P60723)", "experiment": "Toeprinting assay in fully reconstituted in vitro translation system", "format": "biochemical", "conditions": "1-100 μM peptide, 100 μM thiostrepton; 15 min 37°C"}}}
{"smiles": "CC[C@H]1OC(=O)[C@H](C)[C@@H](O[C@H]2C[C@@](C)(OC)[C@@H](O)[C@H](C)O2)[C@H](C)[C@@H](O[C@@H]2O[C@H](C)C[C@H](N(C)C)[C@H]2O)[C@](C)(O)C[C@@H](C)C(=O)[C@H](C)[C@@H](O)[C@]1(C)O", "note": "[erythromycin]", "values": [{"measurement": "Change in MIC with 23S rRNA mutations versus wildtype (in words)", "setting": "[1]", "value": "increased MIC"}]}
{"smiles": "C=C(NC(=O)C(=C)NC(=O)c1csc(C2=N[C@@H]3c4csc(n4)[C@H]4NC(=O)c5csc(n5)[C@H]([C@](C)(O)[C@@H](C)O)NC(=O)[C@H]5CSC(=N5)/C(=C/C)NC(=O)[C@H]([C@@H](C)O)NC(=O)c5csc(n5)[C@]3(CC2)NC(=O)[C@H](C)NC(=O)C(=C)NC(=O)[C@H](C)NC(=O)[C@H]([C@@H](C)CC)N[C@@H]2C=Cc3c([C@H](C)O)cc(nc3[C@H]2O)C(=O)O[C@@H]4C)n1)C(N)=O", "note": "[thiostrepton]", "values": [{"measurement": "Toeprint result (in words)", "setting": "[2]", "value": "ribosomes can initiate at the AUG start codon but cannot translate further"}]}
